Assay results from ChEMBL document CHEMBL4138058, “Design and synthesis of novel selective estrogen receptor degradation inducers based on the diphenylheptane skeleton” (Medchemcomm, 2017).

Experiments:
[1] = molecular target: T1, Vitamin D3 receptor (Homo sapiens) (UniProt P11473); test: Downregulation of VDR expression in human MCF7 cells at 1 uM after 6 hrs by Western blot method relative to lamin B; format: cell-based
T1 sequence (whole entry): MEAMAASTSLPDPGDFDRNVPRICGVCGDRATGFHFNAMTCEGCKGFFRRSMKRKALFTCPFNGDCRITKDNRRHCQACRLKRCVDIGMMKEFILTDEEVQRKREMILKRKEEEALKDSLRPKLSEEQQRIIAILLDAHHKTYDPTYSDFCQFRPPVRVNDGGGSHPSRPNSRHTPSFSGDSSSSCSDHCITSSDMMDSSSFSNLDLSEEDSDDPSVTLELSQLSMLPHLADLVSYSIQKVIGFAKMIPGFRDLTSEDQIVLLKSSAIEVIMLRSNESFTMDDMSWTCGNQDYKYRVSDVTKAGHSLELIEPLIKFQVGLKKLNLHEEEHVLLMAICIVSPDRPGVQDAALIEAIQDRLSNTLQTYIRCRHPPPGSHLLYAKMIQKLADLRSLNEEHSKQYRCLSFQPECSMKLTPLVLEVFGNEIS
How it was run: (§1)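 MCF-7 cells kept in DMEM with 10% FBS, kanamycin and 10 μg/mL insulin, then exposed to compounds for 6 h. Lysates made in SDS buffer (0.1 M Tris-HCl pH 8.0, 10% glycerol, 1% SDS), boiled, BCA-normalized and run on SDS-PAGE. Blots probed with anti-ERα, AR, AhR or VDR and β-actin or lamin B. Chemiluminescence quantified as target/loading-protein ratio; means ± S.E., n=3.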

Estrogen receptor = molecular target: T2, Estrogen receptor (Homo sapiens, UniProt P03372); test: Displacement of Fluormone ES2 Green from full-length untagged human ERalpha expressed in insect cells after 2 hrs by fluorescence polarization assay
T2 sequence (P03372 whole entry): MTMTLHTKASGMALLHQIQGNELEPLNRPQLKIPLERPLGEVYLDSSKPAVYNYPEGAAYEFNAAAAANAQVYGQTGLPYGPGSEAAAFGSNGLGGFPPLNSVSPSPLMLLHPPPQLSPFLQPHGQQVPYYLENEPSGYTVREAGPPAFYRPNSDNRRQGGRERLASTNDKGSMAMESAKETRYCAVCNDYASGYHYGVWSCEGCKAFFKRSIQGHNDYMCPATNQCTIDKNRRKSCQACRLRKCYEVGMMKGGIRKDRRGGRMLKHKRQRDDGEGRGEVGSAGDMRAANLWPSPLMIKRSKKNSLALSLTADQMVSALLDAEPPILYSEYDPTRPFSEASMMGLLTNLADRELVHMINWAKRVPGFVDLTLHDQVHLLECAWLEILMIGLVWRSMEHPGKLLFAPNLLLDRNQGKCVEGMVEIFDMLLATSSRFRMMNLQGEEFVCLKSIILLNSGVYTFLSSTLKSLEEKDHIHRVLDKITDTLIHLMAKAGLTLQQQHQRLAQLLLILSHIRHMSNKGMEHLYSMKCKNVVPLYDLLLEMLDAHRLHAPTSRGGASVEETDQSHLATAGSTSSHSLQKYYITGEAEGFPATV

[2] = molecular target: T1, Vitamin D3 receptor (Homo sapiens); test: Downregulation of VDR expression in human MCF7 cells at 10 uM after 6 hrs in presence of proteasome inhibitor MG132 by Western blot method relative to lamin B; format: cell-based; how it was run: as §1
[3] = molecular target: T3, Estrogen receptor (Homo sapiens) (UniProt P03372); test: Downregulation of ERalpha expression in human MCF7 cells at 10 uM after 6 hrs by Western blot method relative to lamin B; format: cell-based; how it was run: as §1
T3 sequence (whole entry): T2 sequence (P03372 whole entry)

[4] = molecular target: T4, Aryl hydrocarbon receptor (Homo sapiens, UniProt P35869); test: Downregulation of AhR expression in human MCF7 cells at 1 uM after 6 hrs in presence of proteasome inhibitor MG132 by Western blot method relative to lamin B; format: cell-based; conditions: mcf7, 6 h; how it was run: as §1
T4 sequence (P35869 whole entry): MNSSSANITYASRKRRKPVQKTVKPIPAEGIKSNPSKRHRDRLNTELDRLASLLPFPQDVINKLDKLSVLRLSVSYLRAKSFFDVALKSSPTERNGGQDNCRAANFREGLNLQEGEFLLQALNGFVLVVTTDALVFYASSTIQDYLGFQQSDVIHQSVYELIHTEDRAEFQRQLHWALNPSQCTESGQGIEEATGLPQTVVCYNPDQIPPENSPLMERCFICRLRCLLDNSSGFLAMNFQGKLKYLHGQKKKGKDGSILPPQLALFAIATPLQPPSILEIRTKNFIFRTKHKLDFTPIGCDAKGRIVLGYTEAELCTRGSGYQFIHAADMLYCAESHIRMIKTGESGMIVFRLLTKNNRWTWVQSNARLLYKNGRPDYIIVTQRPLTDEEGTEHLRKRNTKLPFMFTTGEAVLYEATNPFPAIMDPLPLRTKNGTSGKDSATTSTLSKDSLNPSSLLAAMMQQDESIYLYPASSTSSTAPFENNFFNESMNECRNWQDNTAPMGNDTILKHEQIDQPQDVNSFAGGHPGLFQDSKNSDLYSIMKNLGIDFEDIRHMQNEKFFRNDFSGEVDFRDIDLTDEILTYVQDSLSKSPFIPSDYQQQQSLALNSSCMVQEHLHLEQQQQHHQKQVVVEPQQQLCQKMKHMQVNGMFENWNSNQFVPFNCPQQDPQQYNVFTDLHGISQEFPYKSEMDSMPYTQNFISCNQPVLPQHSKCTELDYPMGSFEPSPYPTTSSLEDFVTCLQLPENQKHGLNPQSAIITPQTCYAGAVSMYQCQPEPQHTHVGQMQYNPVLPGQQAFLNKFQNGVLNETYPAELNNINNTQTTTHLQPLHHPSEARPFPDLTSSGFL

- Activity [1]: 100%
- IC50 (Estrogen receptor): 4.9 nM
- Activity [2]: 86%
- Activity [3]: 32 to 44%
- Activity [4]: 105%
Structure (SMILES): CCCCCCCCCCNCCOc1ccc(C(CCC)(CCC)c2ccc(O)c(C)c2)cc1C
